Screening data as filed in PubChem BioAssay.
STAT1 inh: STAT1 signaling inhibition. NIH 3T3 STAT1-luciferase reporter, IFN-gamma, luminescence. inhibition, % at 5.5 µM. 0.35% of 200,000 active. AID 920;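 active = inhibition above a set limit, the mean inhibition across all tested compounds plus 3 SD, cut at about 34% in these data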
STAT3 inh: inhibitors of IL-6 induced STAT3 signaling | U3A cells, IL-6 STAT3-luciferase reporter, luminescence; host cell line lacks STAT1 | inhibition, % at 5.5 µM | 0.89% of 190,000 active | AID 862;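 active = inhibition above the mean inhibition across all screened compounds plus 3 SD, cut at about 44% in these data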
STAT3 activator: activators of IL-6 induced STAT3 signaling. U3A cells, IL-6 STAT3-luciferase reporter, luminescence; 100% = signal with IL-6 EC80 alone. activation (% of control), % at 5.6 µM. 0.91% of 190,000 active. AID 871;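 active = activation above the screen-wide mean of compound activation plus 3 SD, cut at about 130% in these data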
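Detection: reporter luminescence signal / Assay system: STAT1-lacking human U3A cells, STAT3 luciferase reporter / Incubation: compound pre-incubation 1 h before IL-6, then 6 h stimulation at 37 °C / Control set: IL-6-only high control / Read-out: % activation relative to IL-6 control / Probe or stimulus: Interleukin-6, 33 ng/mL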
STAT1 act: increases IFN-gamma driven STAT1 reporter signal; NIH 3T3 STAT1-luciferase reporter, luminescence; 100% = IFN-gamma alone, no compound; activation (% of control), % at 5.5 µM; 2.6% of 200,000 active; AID 932;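 active = activation above the screen-wide mean activation plus 3 SD, cut at about 130% in these data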
Each line names hits and unclear results; the compound was inactive in the other large screens. An excerpt weighted towards active compounds, which were near 4.3% of everything screened.

Clc1ccc(-n2nnc(-c3cccnc3Cl)n2)cn1	STAT1 act 134 (no result: STAT3 inh, STAT3 activator)
Cc1cc(O)c(NC(=O)c2cc([N+](=O)[O-])ccc2Cl)cc1C	STAT3 activator 134.2
CN(C)S(=O)(=O)c1ccc(C(=O)NCCOc2ccc(F)cc2)cc1	none
CCN(CC)S(=O)(=O)c1ccc(C(=O)N(c2ccc(C)cc2)C2C=CS(=O)(=O)C2)cc1 (centres undefined)	none
CC(C)Oc1cccc(C(=O)C2CCCN(Cc3cnc(N4CCOCC4)s3)C2)c1 (centres undefined)	none
CC1(C)CC(=O)c2cc(N=C/C(C(=O)c3ccccc3)=C(\O)c3ccccc3)c(=O)oc2C1	STAT1 act 132
COC(=O)N/N=C/c1cn(CC(C)COc2ccccc2)c2ccccc12 (centres undefined)	none
CC(C)(C)c1ccc(C(=O)Nc2ncn[nH]2)cc1	none
CCc1cc2c(Sc3nc4ccccc4s3)ncnc2s1	STAT3 activator 178, STAT1 act 142
CCOC(=O)c1c(C)[nH]c(C(=O)CSc2nccc(C)n2)c1C	STAT1 act 132
O=C(O)c1cccc(NC(=O)c2ccc(Cl)c(S(=O)(=O)N3CCCCCC3)c2)c1	STAT1 inh 39.5, STAT3 inh 52.8
O=C(CCNc1ccccc1)c1ccc2c(c1)OCO2	STAT1 act 147.8
COc1ccc(C2Nc3ccccc3C(=O)N2C2CCCCC2)cc1 (centres undefined)	none
C=CCNc1nc(-c2ccc(OC)cc2OC)cs1	STAT1 act 150
O=C(c1ccccc1)N1CCN(Cc2c[nH]c3ccccc23)CC1	none
CCCCN(C(=O)Cc1cccc(F)c1)c1c(N)n(CCC)c(=O)[nH]c1=O	none
CCOC(=O)Cc1csc(NC(=O)CSc2cc(Cl)ccc2Cl)n1	none
N#Cc1nc(N2CCCCC2)nc(N2CCOCC2)n1	none
CC(=O)Nc1ccc(-c2csc(Nc3cc(C)ccn3)n2)cc1	STAT1 act 140
Cn1cccc1C(=O)C(=O)Nc1ccccc1	none
O=[N+]([O-])c1ccc(S(=O)(=O)NCCc2ccncc2)cc1	none
O=C(Nc1ccccc1N1CCOCC1)C1CCN(S(=O)(=O)c2ccccc2F)CC1	none
O=c1cc(-c2ccccc2F)oc2ccccc12	STAT1 act 134.7
O=C(N/N=C/c1ccccn1)c1cc([N+](=O)[O-])cc([N+](=O)[O-])c1	STAT1 act 129
O=C(/C=C/Nc1cccc([N+](=O)[O-])c1)c1cccs1	STAT3 activator 146, STAT1 act 139
Cc1csc(NC(=O)/C=C/c2ccc(C)o2)n1	none
COc1cccc(C(=O)NC2=NCCS2)c1	none
CCOC(=O)c1cnc2c(N=Nc3ccccc3)c(N)nn2c1N	STAT1 act 138
Cc1ccc2nc(-c3ccc(Br)o3)oc(=O)c2c1	none
COC(=O)c1ccc2nc(-c3cccc(N)c3)cn2c1	STAT1 inh 60, STAT3 inh 74
Cc1nn(Cc2cccc(F)c2)c(C)c1NC(=O)c1c(Cl)cnn1C	none
Cc1ccc(-c2csc(NC(=O)c3ccc(C)o3)n2)cc1	none
CC(=O)c1cccc(Nc2nc(-c3cccc([N+](=O)[O-])c3)cs2)c1	STAT1 act 131
c1ccc(-c2cnc(CSc3nnc4ccccn34)o2)cc1	STAT1 act 137
COc1ccc2cc(C(N)=O)c(=Nc3ccc(C)cc3)oc2c1	STAT1 act 138.2
COc1ccc2c(c1OC)C(=O)N1c3ccccc3SC21 (centres undefined)	STAT1 act 148.9
C/C(=N/NC(=O)c1ccc2c(c1)OCO2)c1ccc(Br)s1	STAT1 act 136
Cc1cccc2cc(CN(Cc3nnnn3Cc3ccco3)C3CCCC3)c3nnnn3c12	none
Cc1ccc(C(=O)COC(=O)c2cccc(NC(=O)c3ccc([N+](=O)[O-])cc3[N+](=O)[O-])c2)cc1	STAT1 inh 43, STAT3 inh 46
c1ccc(Nc2nc(-c3cccs3)cs2)nc1	STAT1 act 136
Cc1ccn2c(C(=O)CSc3ccc(Cl)cc3)c(C)nc2c1	none
C/C(=N\N=c1/sc2ccccc2n1C)c1ccccn1	STAT1 act 142
CC1=Nc2ccccc2N=C(N)C1c1ccccc1 (centres undefined)	STAT1 act 146.1
COC(=O)c1c(NC(=O)C2CCCCC2C(=O)O)sc2c1CCCCC2 (centres undefined)	STAT1 act 130
O=C(O)C1CCCN1c1ncccc1[N+](=O)[O-] (centres undefined)	none
COc1ccc(NC(=O)c2ccsc2NC(C)=O)cc1	none
CC(=O)Nc1ccc(N2C(=O)CSC2c2ccccc2[N+](=O)[O-])cc1 (centres undefined)	none
CCCCOc1ccc(-c2ncc(C(=O)O)c(C)n2)cc1	STAT1 act 136
Cc1[nH]c2ccccc2c1N=Nc1ccccc1C(=O)O	STAT3 activator 135
Cc1ccc(NC(=S)NNC(=O)c2nn(C)c(C)c2Cl)cc1	STAT1 act 131.1
O=C(COc1ccc(F)cc1)c1ccc2c(c1)CCCC2	STAT1 act 137
O=C(O)CC(NC(=O)C1c2ccccc2Oc2ccccc21)c1ccc(Cl)cc1 (centres undefined)	none
Cc1ccc(-c2nnc(-c3cccc(Br)c3)o2)cc1	none
Cc1ccc(Nc2nc(-c3ccc(O)c(O)c3)cs2)nc1	STAT1 act 136
Cc1cccc(-c2nc3cc([N+](=O)[O-])ccc3o2)c1	none
CCN(CC)CCNC(=S)NC(=O)c1cn(-c2ccccc2)nc1-c1ccc(OC)cc1	none
O=C(NNC(=O)C1CC2CCC1C2)c1sc2ccccc2c1Cl (centres undefined)	STAT1 act 130
O=C(NCC1CCCO1)Nc1cccc(Cl)c1 (centres undefined)	none
Cn1cc(-c2ccno2)c(C(=O)O)n1	none
Cc1cccc(OCC(O)CN2CC3(C)CC2CC(C)(C)C3)c1 (centres undefined)	none
O=C(COc1ccc2c(c1)CCC2)NCc1ccccc1	none
O=C(O)c1cccc(NC(=S)N/N=C/c2ccccn2)c1	STAT1 inh 79, STAT3 inh 91
CC1(C)CC(=O)C(C=Nc2ccccc2C(=O)O)=C(O)C1	none
CSCCC(=O)Nc1nc(-c2ccccn2)cs1	none
O=C(COc1ccc(-c2ccccc2)cc1)NNC(=O)NC1CCCCC1	none
N#Cc1c(NC(=S)NC(=O)c2ccccc2)sc2c1CCCC2	none
CCOC(=O)CCc1c(C)nc(-n2[nH]c(C)c(CCO)c2=O)[nH]c1=O	none
O=C1c2ccccc2-c2nc3ccccc3nc21	STAT1 act 132
O=C(Nc1ccccc1)N1CCCC2CCCCC21 (centres undefined)	STAT1 act 131
C/C(=N\NC(=O)c1ccc(O)cc1)c1ccc2c(c1)Nc1ccccc1S2	none
CCN(CC)S(=O)(=O)c1cccc(C(=O)N/N=C/c2ccccn2)c1	none
COc1ccc(-c2csc(NC(=O)COC(=O)C3=COCCO3)n2)cc1	STAT1 act 130
CCOC(=O)c1c(C)nc(-c2ccccc2)nc1N	STAT3 activator 152, STAT1 act 148
Cc1ccc(/C=C/C(=O)Nc2nccs2)o1	STAT1 act 148.3
CN(C)c1ccc(/C=C/c2ccncc2)cc1	none
COc1cc2c(cc1NC(=O)c1ccccc1F)CCCC2	STAT1 act 138
CSc1ccccc1C(=O)NCc1ccccc1C	none
